In the array DNA melting data of Ke et al. (doi:10.1101/2024.01.08.574731) one finds folding enthalpy and Tm data, which are given here for 37 sequences.

Data set [1] can be described thus: folding enthalpy; higher = less favourable; fluorescence melt of hairpins on a sequencing array, two-state fit. The conditions noted are these: sodium 0.088 M. The method in brief:
(§1)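 Library hairpins on a sequenced MiSeq flow cell carried annealed Cy3 and quencher oligos, and their Cy3 fluorescence was imaged in 50 mM Na-HEPES pH 8.0 with 25 mM NaCl, in 2.5 °C steps up to 60 °C. Signals were normalised to Cy3 before quenching and to control constructs. Melting temperature and folding enthalpy were obtained from bootstrapped two-state fits, combined by inverse-variance weighting across four replicates, and the fitted temperatures were then raised by 9.35 °C to match UV melts.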

The nature of data set [2]: melting temperature; fluorescence melt of hairpins on a sequencing array, two-state fit, raised by 9.35 °C to match UV melts. The following applies: sodium 0.088 M. The method in brief: as §1

In the case of GAGGGTGGAAACACTCTC (((.(((....))).))), in data set [1], the folding enthalpy was -125 kJ/mol. Further, the Tm in data set [2] is 52.3 °C.
On to GAGGGTGGAAACGCCCTC (((((.(....).))))), for which the folding enthalpy in data set [1] is -185 kJ/mol. Besides, the Tm in data set [2] came out at 57.6 °C.
Regarding GAGGGTGGAAACGTCCTC ((((..(....)..)))), the folding enthalpy in data set [1] is -99.9 kJ/mol. Further, in data set [2], the Tm came out at 35.1 °C.
Taken in the same sequence, the figures for GAGGTAGGAAACTATCTC (((.(((....))).))) were -111 kJ/mol and 38.7 °C.
GAGGTCGGAAACGATCTC (((.(((....))).))): the folding enthalpy in data set [1] is -183 kJ/mol. The Tm in data set [2] was 52.5 °C.
Taken in the same sequence, the figures for GAGGTCGGAAACGGCTTC ((.(.((....)).).)) were -85.8 kJ/mol and 36.1 °C.
Taken in the same sequence, the figures for GAGGTGAAAACCTC (((((....))))) were -94.9 kJ/mol and 53.3 °C.
Take GAGGTGCCGAAAGGCCTC (((..(((....)))))): the folding enthalpy in data set [1] is -45.1 kJ/mol. The Tm in data set [2] turned out to be 37.5 °C.
Taken in the same sequence, the figures for GAGGTGGCGAAAGCCCTC (((..(((....)))))) were -60.4 kJ/mol and 43.7 °C.
Taken in the same sequence, the figures for GAGGTGGGAAACCATCTC (((.(((....))).))) were -131 kJ/mol and 47.7 °C.
For GAGGTTGGAAACGACCTC (((((.(....).))))), the folding enthalpy in data set [1] is -144 kJ/mol. For the same sequence, the Tm in data set [2] was 51.3 °C.
As to GAGTAACGAAAGTTCCTC (((.(((....))).))), the folding enthalpy in data set [1] was -82.7 kJ/mol. For the same sequence, the Tm in data set [2] stood at 38 °C.
GAGTAAGAAATTACTC ((((((....)))))): in data set [1], the folding enthalpy is -103 kJ/mol. In addition, in data set [2], the Tm stood at 40.1 °C.
On to GAGTAAGGAAACCTACTC (((((.(....).))))), for which the folding enthalpy in data set [1] was -111 kJ/mol. Also, in data set [2], the Tm was found to be 33.2 °C.
Taken in the same sequence, the figures for GAGTAAGGAAACTCACTC ((((.((....)).)))) were -61.9 kJ/mol and 24.8 °C.
On the same counts, the results for GAGTACGGAAACGCACTC ((((.((....)).)))) are -132 kJ/mol and 45.3 °C.
Take GAGTACGGAAACGTATTC ((.((((....)))).)): the folding enthalpy in data set [1] is -102 kJ/mol. Further, the Tm in data set [2] is 41.6 °C.
Taken in the same sequence, the figures for GAGTACGGAAACGTGCTC (((.(((....))).))) were -204 kJ/mol and 53.8 °C.
Taken in the same sequence, the figures for GAGTATGGAAACATGCTC (((.(((....))).))) were -143 kJ/mol and 46.8 °C.
For the sequence GAGTCACGAAAGTGTCTC (((.(((....))).))), the folding enthalpy in data set [1] is -126 kJ/mol. Further, the Tm in data set [2] came to 49.8 °C.
Taken in the same sequence, the figures for GAGTCAGCGAAAGCTCTC (((..(((....)))))) were -49.4 kJ/mol and 30.1 °C.
On the same counts, the results for GAGTCAGGAAACTGACCC (.(((((....))))).) are -56 kJ/mol and 40.5 °C.
On the same counts, the results for GAGTCAGGAAACTGACTC (((((((....))))))) are -155 kJ/mol and 62.6 °C.
Turning to GAGTCCGAAAGGACGCTC ((((((....)))..))), the folding enthalpy in data set [1] was -57 kJ/mol. For the same sequence, the Tm in data set [2] was 64.2 °C.
Taken in the same sequence, the figures for GAGTCCGAAAGGAGACTC ((((((....)))..))) were -91.5 kJ/mol and 44.9 °C.
Consider GAGTCCGAAAGGAGCTC ((((((....))).))), for which the folding enthalpy in data set [1] is -92.2 kJ/mol. Further, the Tm in data set [2] came to 47.2 °C.
On the same counts, the results for GAGTCCGAAAGGATACTC ((((((....)))..))) are -74.9 kJ/mol and 38.6 °C.
Taken in the same sequence, the figures for GAGTCCGGAAACGGGCTC (((.(((....))).))) were -138 kJ/mol and 63.3 °C.
Take GAGTCGGGAAACCGATTC ((.((((....)))).)): the folding enthalpy in data set [1] was -105 kJ/mol. Also, the Tm in data set [2] was 47.7 °C.
On the same counts, the results for GAGTCGGGAAACCGGCTC (((.(((....))).))) are -139 kJ/mol and 61.1 °C.
Turning to GAGTCTGGAAACGGACTC (((((.(....).))))), the folding enthalpy in data set [1] was -169 kJ/mol. Besides, the Tm in data set [2] amounted to 52.3 °C.
Taken in the same sequence, the figures for GAGTGACGAAAGTCCCTC (((.(((....))).))) were -102 kJ/mol and 45.1 °C.
Taken in the same sequence, the figures for GAGTGAGGAAACTCATTC ((.((((....)))).)) were -98.4 kJ/mol and 38.5 °C.
Taken in the same sequence, the figures for GAGTGCGAAAGCAGGCTC ((((((....)))..))) were -70 kJ/mol and 48.3 °C.
Turning to GAGTGCGGAAACGCATTC ((.((((....)))).)), in data set [1], the folding enthalpy is -99.5 kJ/mol. Also, the Tm in data set [2] amounted to 51.9 °C.
Taken in the same sequence, the figures for GAGTGGCGAAAGCCTCTC (((.(((....))).))) were -101 kJ/mol and 53.6 °C.
On the same counts, the results for GAGTGTGCGAAAGCACTC (((..(((....)))))) are -39.3 kJ/mol and 37.8 °C.
